Test results reported in ChEMBL document CHEMBL1123582, “Substituted 2-(2-hydroxyphenyl)benzimidazoles as potential agents for the control of periodontal diseases” (1987).
In brackets after ≈: the same amount, converted by molar mass. Activity calls are given as the source filed them. The rule behind the calls is not given here.

Legend:
Actinomyces viscosus [1] = test: Evaluated for the in vitro minimum bactericidal concentration (MBC) against periopathogenic Actinomycetes viscosus bacteria; NE means not effective; assay type: functional, organism-based
Method in brief: (§1)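 Tested against A. viscosus M100-2000, maintained in Trypticase Soy Broth with excess CaCO3, by tube dilution. EtOH or Me2SO stocks (1 mg/100 μL) were diluted at least 100-fold into 3-fold dilution series in Bacto Anaerobe broth. Tubes were seeded with 50 μL of 10⁸ cfu/mL log-phase culture and held at 37 °C in an anaerobic chamber (5% CO2, 10% H2, 85% Ar). Values are in μg/mL, consistent in triplicate.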

Porphyromonas gingivalis [2] = test: Evaluated for the in vitro minimum bactericidal concentration (MBC) against periopathogenic Bacteroides gingivalis bacteria; NE means not effective; assay type: functional, organism-based
Method in brief: (§2)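 B. gingivalis 381, maintained in Trypticase Soy Broth plus excess CaCO3, was assayed by tube dilution. Stocks of 1 mg/100 μL in EtOH or Me2SO were diluted 100-fold or more to give 3-fold dilutions in Bacto Anaerobe broth. Inoculum was 50 μL of log-phase culture at 10⁸ cfu/mL, with incubation at 37 °C anaerobically (5% CO2/10% H2/85% Ar). Concentrations are μg/mL, consistent for triplicate assays.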

[3] = tested on: Aggregatibacter actinomycetemcomitans; test: Evaluated for the in vitro minimum bactericidal concentration (MBC) against periopathogenic Actinobacillus actinomycetemcommitans bacteria; NE means not effective; assay type: functional, organism-based
Method in brief: (§3)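 Tube dilution test against A. actinomycetemcomitans Y4, kept in Trypticase Soy Broth with excess CaCO3. Compound stocks of 1 mg/100 μL EtOH or Me2SO were diluted at least 100-fold into 3-fold series in Bacto Anaerobe broth. Each tube got 50 μL of log-phase inoculum at 10⁸ cfu/mL and was incubated at 37 °C under anaerobic 5% CO2/10% H2/85% Ar. Values are μg/mL, consistent across triplicates.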

Actinomyces viscosus [4] = test: Evaluated for the in vitro minimum bactericidal concentration (MBC) against periopathogenic Actinomycetes viscosus bacteria; assay type: functional; method in brief: as §1
[5] = tested on: Aggregatibacter actinomycetemcomitans; test: Evaluated for the in vitro minimum bactericidal concentration (MBC) against periopathogenic Actinobacillus actinomycetemcommitans bacteria; assay type: functional; method in brief: as §3
Porphyromonas gingivalis [6] = test: Evaluated for the in vitro minimum bactericidal concentration (MBC) against periopathogenic Bacteroides gingivalis bacteria; assay type: functional; method in brief: as §2
Actinomyces viscosus [7] = test: Evaluated for the in vitro minimum bactericidal concentration (MBC) against periopathogenic Actinomycetes viscosus bacteria;NE means not effective; assay type: functional, organism-based; method in brief: as §1
Actinomyces viscosus [8] = test: Evaluated for the in vitro minimum bactericidal concentration (MBC) against periopathogenic Actinomycetes viscosus bacteria.; assay type: functional; method in brief: as §1

SMILES: CCCCCCC(=O)c1ccc(O)c(-c2nc3cc(Cl)ccc3[nH]2)c1
- MBC (Actinomyces viscosus [1]): inactive
- MBC (Porphyromonas gingivalis [2]): inactive
- MBC [3]: inactive

SMILES: N=C(NCCCCCCNC(=N)NC(=N)Nc1ccc(Cl)cc1)NC(=N)Nc1ccc(Cl)cc1 [CHLORHEXIDINE]
- MBC (Actinomyces viscosus [4]): 0.5 µg/mL (≈ 0.989 µM)
- MBC [5]: 0.5 µg/mL (≈ 0.989 µM)
- MBC (Porphyromonas gingivalis [6]): 0.05 µg/mL (≈ 0.0989 µM)

SMILES: CCCCCCCCC(=O)c1ccc(O)c(-c2nc3cc(C(F)(F)F)ccc3[nH]2)c1
- MBC (Actinomyces viscosus [4]): 0.5 µg/mL (≈ 1.19 µM)
- MBC (Porphyromonas gingivalis [6]): 0.1 µg/mL (≈ 0.239 µM)

SMILES: Cc1ccc2[nH]c(-c3ccccc3O)nc2c1
- MBC [5]: 1 µg/mL (≈ 4.46 µM)
- MBC (Actinomyces viscosus [1]): inactive
- MBC (Porphyromonas gingivalis [6]): 1 µg/mL (≈ 4.46 µM)

SMILES: CCCCCCC(=O)c1ccc(O)c(-c2nc3cc(C)ccc3[nH]2)c1
- MBC (Actinomyces viscosus [1]): inactive
- MBC (Porphyromonas gingivalis [2]): inactive
- MBC [3]: inactive

SMILES: CCCCCCCCCC(=O)c1ccc(O)c(-c2nc3cc(C(F)(F)F)ccc3[nH]2)c1
- MBC (Actinomyces viscosus [1]): inactive
- MBC (Porphyromonas gingivalis [2]): inactive
- MBC [3]: inactive

SMILES: CCCCCCCCC(=O)c1ccc(O)c(-c2nc3cc(C)ccc3[nH]2)c1
- MBC (Actinomyces viscosus [4]): 10 µg/mL (≈ 27.4 µM)
- MBC [3]: inactive

SMILES: Oc1c(Br)cc(Br)cc1-c1nc2cc(C(F)(F)F)ccc2[nH]1
- MBC (Actinomyces viscosus [4]): 0.1 µg/mL (≈ 0.229 µM)
- MBC [5]: 1 µg/mL (≈ 2.29 µM)
- MBC (Porphyromonas gingivalis [6]): 0.05 µg/mL (≈ 0.115 µM)

SMILES: CCCCCCCC(=O)c1ccc(O)c(-c2nc3cc(C(F)(F)F)ccc3[nH]2)c1
- MBC (Actinomyces viscosus [4]): 0.5 µg/mL (≈ 1.24 µM)
- MBC (Porphyromonas gingivalis [6]): 0.5 µg/mL (≈ 1.24 µM)
- MBC [3]: inactive

SMILES: Oc1ccccc1-c1nc2cc(C(F)(F)F)ccc2[nH]1
- MBC (Actinomyces viscosus [7]): inactive
- MBC (Porphyromonas gingivalis [6]): 50 µg/mL (≈ 180 µM)
- MBC [3]: inactive

SMILES: CCCCCCC(=O)c1ccc(O)c(-c2nc3cc(C(F)(F)F)ccc3[nH]2)c1
- MBC (Actinomyces viscosus [4]): 0.5 µg/mL (≈ 1.28 µM)
- MBC (Porphyromonas gingivalis [6]): 0.05 µg/mL (≈ 0.128 µM)
- MBC [3]: inactive

SMILES: CCCCCCCC(=O)c1ccc(O)c(-c2nc3cc(Cl)ccc3[nH]2)c1
- MBC (Actinomyces viscosus [1]): inactive

SMILES: CCCCCC(=O)c1ccc(O)c(-c2nc3cc(C(F)(F)F)ccc3[nH]2)c1
- MBC (Actinomyces viscosus [4]): 0.5 µg/mL (≈ 1.33 µM)
- MBC (Porphyromonas gingivalis [6]): 0.1 µg/mL (≈ 0.266 µM)
- MBC [3]: inactive

SMILES: CCCCCCCCC(=O)c1ccc(O)c(-c2nc3cc([N+](=O)[O-])ccc3[nH]2)c1
- MBC (Actinomyces viscosus [1]): inactive
- MBC (Porphyromonas gingivalis [2]): inactive
- MBC [3]: inactive

SMILES: O=C(Nc1ccc(Br)cc1)c1cc(Br)cc(Br)c1O [TRIBROMSALAN]
- MBC (Actinomyces viscosus [4]): 1 µg/mL (≈ 2.22 µM)
- MBC [5]: 0.5 µg/mL (≈ 1.11 µM)
- MBC (Porphyromonas gingivalis [6]): 0.05 µg/mL (≈ 0.111 µM)

SMILES: CCCCCCCCC(=O)c1ccc(O)c(-c2nc3cc(Cl)ccc3[nH]2)c1
- MBC (Actinomyces viscosus [1]): inactive
- MBC (Porphyromonas gingivalis [2]): inactive
- MBC [3]: inactive

SMILES: CN(C)[C@@H]1C(O)=C(C(N)=O)C(=O)[C@@]2(O)C(O)=C3C(=O)c4c(O)cccc4[C@@](C)(O)[C@H]3C[C@@H]12 [TETRACYCLINE]
- MBC (Actinomyces viscosus [4]): 0.5 µg/mL (≈ 1.13 µM)
- MBC [5]: 0.5 µg/mL (≈ 1.13 µM)
- MBC (Porphyromonas gingivalis [6]): 0.05 µg/mL (≈ 0.113 µM)

SMILES: Oc1c(Br)cc(Br)cc1-c1nc2cc(Cl)ccc2[nH]1
- MBC (Actinomyces viscosus [4]): 0.5 µg/mL (≈ 1.24 µM)
- MBC [5]: 5 µg/mL (≈ 12.4 µM)
- MBC (Porphyromonas gingivalis [6]): 0.05 µg/mL (≈ 0.124 µM)

SMILES: CCCCC(=O)c1ccc(O)c(-c2nc3cc(C(F)(F)F)ccc3[nH]2)c1
- MBC (Actinomyces viscosus [8]): 0.5 µg/mL (≈ 1.38 µM)
- MBC (Porphyromonas gingivalis [6]): 0.5 µg/mL (≈ 1.38 µM)
- MBC [3]: inactive

SMILES: CCCC(=O)c1ccc(O)c(-c2nc3cc(C(F)(F)F)ccc3[nH]2)c1
- MBC (Actinomyces viscosus [4]): 0.5 µg/mL (≈ 1.44 µM)
- MBC [5]: 5 µg/mL (≈ 14.4 µM)
- MBC (Porphyromonas gingivalis [6]): 0.05 µg/mL (≈ 0.144 µM)
